Test results reported in ChEMBL document CHEMBL1157378, “Role for cell density in antifungal drug resistance in Candida albicans biofilms” (2007).
≈ marks a conversion by molar mass, not a printed value.

How the values were obtained:
Type in all cases: functional
Candida albicans [1] = experiment: Antimicrobial activity against Candida albicans SC5314 at planktonic cell density of 10^8 cells/ml after 48 hrs by XTT assay; settings: SC5314, 48 h
How it was run: (§1)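 YNB-grown yeast (50 mM glucose, room temperature, shaken, to ~2 x 10^8 cells/ml) washed into MOPS-buffered RPMI 1640 with L-glutamine and set to the stated density. Exposed to twofold serial drug dilutions (1,024 to 0.0313 µg/ml) at 37°C, 48 h (caspofungin 24 h), with drug-free controls. Read-out: XTT (0.5 g/liter) plus 1 µM menadione, formazan at 490 nm.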

Candida albicans [2] = experiment: Antimicrobial activity against Candida albicans GDH2346 intact biofilms after 48 hrs by XTT assay; settings: GDH2346, 48 h
How it was run: (§2)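 Biofilm seeded at 1 x 10^6 cells/ml in RPMI in polystyrene microtiter wells and grown 48 h at 37°C in a moist chamber. Washed once and drug added to the same well (twofold dilutions, 1,024 to 0.0313 µg/ml) for 48 h at 37°C (caspofungin 24 h). Read-out: XTT/menadione reduction at 490 nm.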

Candida albicans [3] = experiment: Antimicrobial activity against Candida albicans GDH2346 dissociated biofilms at cell density of 10^8 cells/ml after 48 hrs by XTT assay; settings: GDH2346, 48 h
How it was run: (§3)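 Polystyrene-well biofilms (48 h, 37°C) washed, then broken up in 100 µl RPMI by scraping and aspiration. Cells used undiluted (about 2 x 10^8 cells/ml equivalent) or adjusted by A600 against a hemacytometer-calibrated yeast standard curve. Drug exposure at 37°C for 48 h (caspofungin 24 h), then XTT/menadione read at 490 nm.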

Candida albicans [4] = experiment: Antimicrobial activity against Chk1 deficient Candida albicans CHK21 dissociated biofilms at cell density of 10^8 cells/ml after 48 hrs by XTT assay; settings: CHK21, 48 h; how it was run: as §3
Candida albicans [5] = experiment: Antimicrobial activity against Cdr1, Cdr2 and Mdr1 deficient Candida albicans DSY1050 at planktonic cell density of 10^3 cells/ml after 48 hrs by XTT assay; settings: DSY1050, 48 h; how it was run: as §1
Candida albicans [6] = experiment: Antimicrobial activity against Chk1 deficient Candida albicans CHK21 dissociated biofilms at cell density of 10^3 cells/ml after 48 hrs by XTT assay; settings: CHK21, 48 h; how it was run: as §3
Candida albicans [7] = experiment: Antimicrobial activity against fluconazole-resistant Candida albicans FH5 at planktonic cell density of 10^8 cells/ml after 48 hrs by XTT assay; settings: FH5, 48 h; how it was run: as §1
Candida albicans [8] = experiment: Antimicrobial activity against Chk1 deficient Candida albicans CHK21 at planktonic cell density of 10^3 cells/ml after 48 hrs by XTT assay; settings: CHK21, 48 h; how it was run: as §1
Candida albicans [9] = experiment: Antimicrobial activity against Candida albicans GDH2346 dissociated biofilms at cell density of 10^3 cells/ml after 48 hrs by XTT assay; settings: GDH2346, 48 h; how it was run: as §3
Candida albicans [10] = experiment: Antimicrobial activity against Cdr1, Cdr2 and Mdr1 deficient Candida albicans DSY1050 at planktonic cell density of 10^8 cells/ml after 48 hrs by XTT assay; settings: DSY1050, 48 h; how it was run: as §1
Candida albicans [11] = experiment: Antimicrobial activity against Candida albicans GDH2346 at planktonic cell density of 10^3 cells/ml after 48 hrs by XTT assay; settings: GDH2346, 48 h; how it was run: as §1
Candida albicans [12] = experiment: Antimicrobial activity against Candida albicans SC5314 dissociated biofilms at cell density of 10^8 cells/ml after 48 hrs by XTT assay; settings: SC5314, 48 h; how it was run: as §3
Candida albicans [13] = experiment: Antimicrobial activity against Candida albicans assessed as cell viability at cell density of 2 x 10^4 cells/ml preincubated for 1 hr
Candida albicans [14] = experiment: Antimicrobial activity against Candida albicans SC5314 at planktonic cell density of 10^3 cells/ml after 48 hrs by XTT assay; settings: SC5314, 48 h; how it was run: as §1
Candida albicans [15] = experiment: Antimicrobial activity against Candida albicans FH1 intact biofilms after 48 hrs by XTT assay; settings: FH1, 48 h; how it was run: as §2
Candida albicans [16] = experiment: Antimicrobial activity against Candida albicans SC5314 biofilms after 24 hrs by XTT assay; settings: SC5314, 24 h
How it was run: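 Intact biofilms formed from 1 x 10^6 cells/ml in RPMI in polystyrene microtiter wells, 48 h at 37°C in a moist chamber, then washed once and covered with 100 µl RPMI. A twofold drug series was added in the same well for 24 h at 37°C. Metabolic activity was read by XTT (0.5 g/liter, 1 µM menadione, up to 2 h) at 490 nm.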

Candida albicans [17] = experiment: Antimicrobial activity against Cdr1, Cdr2 and Mdr1 deficient Candida albicans DSY1050 dissociated biofilms at cell density of 10^3 cells/ml after 48 hrs by XTT assay; settings: DSY1050, 48 h; how it was run: as §3
Candida albicans [18] = experiment: Antimicrobial activity against Cdr1, Cdr2 and Mdr1 deficient Candida albicans DSY1050 dissociated biofilms at cell density of 10^8 cells/ml after 48 hrs by XTT assay; settings: DSY1050, 48 h; how it was run: as §3
Candida albicans [19] = experiment: Antimicrobial activity against Candida albicans FH1 at planktonic cell density of 10^3 cells/ml after 48 hrs by XTT assay; settings: FH1, 48 h; how it was run: as §1
Candida albicans [20] = experiment: Antimicrobial activity against Chk1 deficient Candida albicans CHK21 at planktonic cell density of 10^8 cells/ml after 48 hrs by XTT assay; settings: CHK21, 48 h; how it was run: as §1
Candida albicans [21] = experiment: Antimicrobial activity against Candida albicans FH1 dissociated biofilms at cell density of 10^3 cells/ml after 48 hrs by XTT assay; settings: FH1, 48 h; how it was run: as §3
Candida albicans [22] = experiment: Antimicrobial activity against Candida albicans SC5314 intact biofilms after 48 hrs by XTT assay; settings: SC5314, 48 h; how it was run: as §2
Candida albicans [23] = experiment: Antimicrobial activity against Candida albicans GDH2346 at planktonic cell density of 10^8 cells/ml after 48 hrs by XTT assay; settings: GDH2346, 48 h; how it was run: as §1
Candida albicans [24] = experiment: Antimicrobial activity against Candida albicans FH1 dissociated biofilms at cell density of 10^8 cells/ml after 48 hrs by XTT assay; settings: FH1, 48 h; how it was run: as §3
Candida albicans [25] = experiment: Antimicrobial activity against Candida albicans SC5314 biofilms upto 12 hrs by XTT assay; settings: SC5314, 12 h
How it was run: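 SC5314 biofilm development followed over 72 h in polystyrene wells. At intervals the developing biofilm was exposed to fluconazole or amphotericin B, and metabolic activity was read by XTT/menadione reduction at 490 nm.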

Candida albicans [26] = experiment: Antimicrobial activity against fluconazole-resistant Candida albicans FH5 intact biofilms after 48 hrs by XTT assay; settings: FH5, 48 h; how it was run: as §2
Candida albicans [27] = experiment: Antimicrobial activity against fluconazole-resistant Candida albicans FH5 at planktonic cell density of 10^3 cells/ml after 48 hrs by XTT assay; settings: FH5, 48 h; how it was run: as §1
Candida albicans [28] = experiment: Antimicrobial activity against Chk1 deficient Candida albicans CHK21 intact biofilms after 48 hrs by XTT assay; settings: CHK21, 48 h; how it was run: as §2
Candida albicans [29] = experiment: Antimicrobial activity against Cdr1, Cdr2 and Mdr1 deficient Candida albicans DSY1050 intact biofilms after 48 hrs by XTT assay; settings: DSY1050, 48 h; how it was run: as §2
Candida albicans [30] = experiment: Antimicrobial activity against fluconazole-resistant Candida albicans FH5 dissociated biofilms at cell density of 10^8 cells/ml after 48 hrs by XTT assay; settings: FH5, 48 h; how it was run: as §3
Candida albicans [31] = experiment: Antimicrobial activity against Candida albicans FH1 at planktonic cell density of 10^8 cells/ml after 48 hrs by XTT assay; settings: FH1, 48 h; how it was run: as §1
Candida albicans [32] = experiment: Antimicrobial activity against Candida albicans SC5314 dissociated biofilms at cell density of 10^3 cells/ml after 48 hrs by XTT assay; settings: SC5314, 48 h; how it was run: as §3
Candida albicans [33] = experiment: Antimicrobial activity against fluconazole-resistant Candida albicans FH5 dissociated biofilms at cell density of 10^3 cells/ml after 48 hrs by XTT assay; settings: FH5, 48 h; how it was run: as §3

**Q.** For `C[C@@H]1[C@H](O)[C@@H](C)/C=C/C=C/C=C/C=C/C=C/C=C/C=C/[C@H](O[C@@H]2O[C@H](C)[C@@H](O)[C@H](N)[C@@H]2O)C[C@@H]2O[C@](O)(C[C@@H](O)C[C@@H](O)[C@H](O)CC[C@@H](O)C[C@@H](O)CC(=O)O[C@H]1C)C[C@H](O)[C@H]2C(=O)O` [AMPHOTERICIN B], which MIC80 (Candida albicans [1]) is on record?
**A.** > 32 µg/mL

**Q.** What about the MIC80 (Candida albicans [2]) of the same molecule?
**A.** 32 µg/mL (≈ 34.6 µM)

**Q.** What about the MIC80 (Candida albicans [3]) of the same molecule?
**A.** > 32 µg/mL

**Q.** What about the MIC80 (Candida albicans [4]) of the same molecule?
**A.** > 32 µg/mL

**Q.** And the MIC80 (Candida albicans [5])?
**A.** 0.25 µg/mL (≈ 0.271 µM)

**Q.** What about the MIC80 (Candida albicans [6]) of the same molecule?
**A.** 0.25 µg/mL (≈ 0.271 µM)

**Q.** What about the MIC80 (Candida albicans [7]) of the same molecule?
**A.** > 32 µg/mL

**Q.** And the MIC80 (Candida albicans [8])?
**A.** 0.125 µg/mL (≈ 0.135 µM)

**Q.** What about the MIC80 (Candida albicans [9]) of the same molecule?
**A.** 0.5 µg/mL (≈ 0.541 µM)

**Q.** What about the MIC80 (Candida albicans [10]) of the same molecule?
**A.** > 32 µg/mL

**Q.** And the MIC80 (Candida albicans [11])?
**A.** 0.125 µg/mL (≈ 0.135 µM)

**Q.** And the MIC80 (Candida albicans [12])?
**A.** > 32 µg/mL

**Q.** And the Activity (Candida albicans [13])?
**A.** 80%

**Q.** What about the MIC80 (Candida albicans [14]) of the same molecule?
**A.** 0.125 µg/mL (≈ 0.135 µM)

**Q.** What about the MIC80 (Candida albicans [15]) of the same molecule?
**A.** > 32 µg/mL

**Q.** What about the MIC80 (Candida albicans [16]) of the same molecule?
**A.** > 8 µg/mL

**Q.** What about the MIC80 (Candida albicans [17]) of the same molecule?
**A.** 0.25 µg/mL (≈ 0.271 µM)

**Q.** And the MIC80 (Candida albicans [18])?
**A.** > 32 µg/mL

**Q.** What about the MIC80 (Candida albicans [19]) of the same molecule?
**A.** 0.125 µg/mL (≈ 0.135 µM)

**Q.** What about the MIC80 (Candida albicans [20]) of the same molecule?
**A.** > 32 µg/mL

**Q.** And the MIC80 (Candida albicans [21])?
**A.** 0.125 µg/mL (≈ 0.135 µM)

**Q.** And the MIC80 (Candida albicans [22])?
**A.** > 32 µg/mL

**Q.** And the MIC80 (Candida albicans [23])?
**A.** > 32 µg/mL

**Q.** And the MIC80 (Candida albicans [24])?
**A.** > 32 µg/mL

**Q.** And the MIC80 (Candida albicans [25])?
**A.** 0.125 µg/mL (≈ 0.135 µM)

**Q.** What about the MIC80 (Candida albicans [26]) of the same molecule?
**A.** > 32 µg/mL

**Q.** And the MIC80 (Candida albicans [27])?
**A.** 0.25 µg/mL (≈ 0.271 µM)

**Q.** What about the MIC80 (Candida albicans [28]) of the same molecule?
**A.** > 32 µg/mL

**Q.** And the MIC80 (Candida albicans [29])?
**A.** > 32 µg/mL

**Q.** And the MIC80 (Candida albicans [30])?
**A.** > 32 µg/mL

**Q.** What about the MIC80 (Candida albicans [31]) of the same molecule?
**A.** > 32 µg/mL

**Q.** What about the MIC80 (Candida albicans [32]) of the same molecule?
**A.** 0.5 µg/mL (≈ 0.541 µM)

**Q.** And the MIC80 (Candida albicans [33])?
**A.** 0.25 µg/mL (≈ 0.271 µM)
